Values after ≈ are worked out from the molar mass of the structure shown. Active and inactive are the calls of the source.
Columns and labels:
[1] = test system: Acinetobacter baumannii; experiment: Antibacterial activity against Acinetobacter baumanii ATCC 19606 after 18 to 22 hrs in absence of colistin by broth microdilution method; format: functional; conditions: ATCC 19606 = CIP 70.34 = JCM 6841
Summary of the method: (§1)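 Broth microdilution per CLSI guidelines. Gram-negatives grown in TSB. Each strain tested alone and again with colistin at ¼ × MIC to permeabilize the outer membrane. Plates incubated at 37 °C for 18–22 h. MIC read as the lowest concentration showing no visible growth.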

[2] = test system: Escherichia coli; experiment: Antibacterial activity against Escherichia coli O157:H7 ATCC 35150 after 18 to 22 hrs in absence of colistin by broth microdilution method; format: functional
[3] = test system: Enterobacter cloacae; experiment: Antibacterial activity against Enterobacter cloacae BAA-1154 after 18 to 22 hrs in absence of colistin by broth microdilution method; format: functional
[4] = test system: Klebsiella pneumoniae; experiment: Antibacterial activity against Klebsiella pneumoniae BAA-1706 after 18 to 22 hrs in absence of colistin by broth microdilution method; format: functional
[5] = test system: Pseudomonas aeruginosa; experiment: Antibacterial activity against Pseudomonas aeruginosa ATCC 15442 after 18 to 22 hrs in absence of colistin by broth microdilution method; format: functional
[6] = test system: Escherichia coli; experiment: Antibacterial activity against Escherichia coli 1411 harboring delta-acrAB after 18 to 22 hrs in absence of colistin by broth microdilution method; format: functional
[7] = test system: Enterococcus faecium; experiment: Antibacterial activity against vancomycin-resistant Enterococcus faecium ATCC 700221 after 18 to 22 hrs in absence of colistin by broth microdilution method; format: functional
[8] = test system: Acinetobacter baumannii; experiment: Antibacterial activity against Acinetobacter baumanii ATCC 19606 after 18 to 22 hrs in presence of 1/4 times MIC colistin by broth microdilution method; format: functional; conditions: ATCC 19606 = CIP 70.34 = JCM 6841; summary of the method: as §1
[9] = test system: Escherichia coli; experiment: Antibacterial activity against Escherichia coli O157:H7 ATCC 35150 after 18 to 22 hrs in presence of 1/4 times MIC colistin by broth microdilution method; format: functional
[10] = test system: Enterobacter cloacae; experiment: Antibacterial activity against Enterobacter cloacae BAA-1154 after 18 to 22 hrs in presence of 1/4 times MIC colistin by broth microdilution method; format: functional; summary of the method: as §1
[11] = test system: Klebsiella pneumoniae; experiment: Antibacterial activity against Klebsiella pneumoniae BAA-1706 after 18 to 22 hrs in presence of 1/4 times MIC colistin by broth microdilution method; format: functional; summary of the method: as §1
[12] = test system: Pseudomonas aeruginosa; experiment: Antibacterial activity against Pseudomonas aeruginosa ATCC 15442 after 18 to 22 hrs in presence of 1/4 times MIC colistin by broth microdilution method; format: functional; summary of the method: as §1
[13] = test system: Staphylococcus aureus; experiment: Antibacterial against Methicillin-Resistant Staphylococcus aureus after 18 to 20 hrs by broth microdilution method; format: functional
[14] = test system: Enterococcus faecium; experiment: Antibacterial activity against Enterococcus faecium clinical isolates after 18 to 22 hrs by broth microdilution method; format: functional
Summary of the method: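 Enterococcus faecium grown in BHI. MIC by CLSI broth microdilution, 37 °C for 18–22 h. Lowest concentration with no visible growth taken as MIC, reported as MIC50 across the isolates.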

[15] = test system: Enterococcus faecalis; experiment: Antibacterial activity against Enterococcus faecalis clinical isolates after 18 to 22 hrs by broth microdilution method; format: functional
Summary of the method: (§2)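 CLSI broth microdilution against panels of enterococcal isolates. E. faecalis grown in TSB, E. faecium in BHI, 37 °C for 18–22 h. MIC is the lowest concentration without visible growth. MIC50 is the value inhibiting 50% of isolates in each group.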

[16] = test system: Enterococcus faecalis; experiment: Antibacterial activity against vancomycin-resistant Enterococcus faecalis clinical isolates after 18 to 22 hrs by broth microdilution method; format: functional; summary of the method: as §2
[17] = test system: Enterococcus faecium; experiment: Bactericidal activity against Vancomycin-resistant Enterococcus faecium clinical isolates after 18 to 22 hrs by broth microdilution method; format: functional
Summary of the method: (§3)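 MBC follows the broth microdilution MIC. 5 μL aliquots spotted onto TSA (E. faecalis) or BHI agar (E. faecium), incubated 37 °C for 18–22 h. MBC is the concentration giving >99% reduction in bacterial count. MBC50 is the value for 50% of isolates.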

[18] = test system: Enterococcus faecium; experiment: Bactericidal activity against Enterococcus faecium after 18 to 22 hrs by broth microdilution method; format: functional
Summary of the method: (§4)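 MBC determined after the broth microdilution MIC. 5 μL aliquots plated onto TSA (E. faecalis) or BHI agar (E. faecium) and incubated at 37 °C for 18–22 h. MBC is the concentration giving >99% reduction in cell count, reported as MBC50.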

[19] = test system: Enterococcus faecalis; experiment: Bactericidal activity against Enterococcus faecalis clinical isolates after 18 to 22 hrs by broth microdilution method; format: functional; summary of the method: as §4
[20] = test system: Enterococcus faecalis; experiment: Bactericidal activity against vancomycin-resistant Enterococcus faecalis clinical isolates after 18 to 22 hrs by broth microdilution method; format: functional; summary of the method: as §3
[21] = test system: Enterococcus faecalis; experiment: Bactericidal activity against vancomycin-resistant Enterococcus faecalis HM-201 at 4 times MIC after 2 hrs by time-kill assay; format: functional
Summary of the method: (§5)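 Late-log cells diluted to ~5 × 10^6 CFU/mL and exposed in triplicate to 4 × MIC, in TSB (E. faecalis HM-201) or BHI (E. faecium ATCC 700221) at 37 °C. Sampled at 0, 2, 4, 6, 8, 10, 12 and 24 h, diluted serially in PBS and plated on TSA or BHI agar. CFU/mL counted after 18–22 h. DMSO served as negative control.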

[22] = test system: Enterococcus faecium; experiment: Bactericidal activity against vancomycin-resistant Enterococcus faecium ATCC 700221 at 4 times MIC after 4 hrs by time-kill assay; format: functional; summary of the method: as §5
[23] = test system: HRT-18 cell line; experiment: Cytotoxicity against human HRT18 cells assessed as reduction in cell viability up to 40 ug/ml after 2 hrs by MTS assay; format: cell-based; conditions: hrt-18, 2 h
Summary of the method: (§6)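 HRT-18 cells maintained in RPMI-1640 with 10% fetal horse serum at 37 °C, 5% CO2. Exposed to 5, 10, 20 or 40 μg/mL for 2 or 24 h, then MTS added and absorbance read at 490 nm. Viability expressed relative to untreated cells, n ≥ 3, one-way ANOVA with Dunnett's test.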

[24] = test system: HRT-18 cell line; experiment: Cytotoxicity against human HRT18 cells assessed as reduction in cell viability at 20 ug/ml after 24 hrs by MTS assay; format: cell-based; conditions: hrt-18, 24 h; summary of the method: as §6
[25] = test system: HRT-18 cell line; experiment: Cytotoxicity against human HRT18 cells assessed as reduction in cell viability at 40 ug/ml after 24 hrs by MTS assay; format: cell-based; conditions: hrt-18, 24 h; summary of the method: as §6
[26] = test system: Enterococcus faecalis; experiment: Antibacterial activity against Enterococcus faecalis ATCC 31975 at 4 to 8 times MIC after 48 hrs by broth microdillution method; format: functional
Summary of the method: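 Single-step resistance selection. Cultures of 5 × 10^8 to 5 × 10^10 CFU/mL spread on TSA containing compound at 2×, 4× or 8× MIC and incubated aerobically at 37 °C for 48 h. Colony MICs rechecked by broth microdilution. Frequency calculated as resistant colonies per inoculum.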

[27] = test system: Enterococcus faecalis; experiment: Antibacterial activity against vancomycin-resistant Enterococcus faecalis ATCC 51299 assessed as ratio of MIC after and before 6 serial passages measured after 18 hrs by broth microdillution method; format: functional
Summary of the method: (§7)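 Multi-step selection over 14 passages in two weeks. McFarland 0.5 inoculum diluted 1:300 in TSB (E. faecalis) or BHI (E. faecium) to 1 × 10^5 CFU/mL. Each passage reinoculated at ~5 × 10^5 CFU/mL from the sub-inhibitory well of the previous plate. Compounds serially diluted in triplicate, incubated ≥18 h at 37 °C, MIC read visually. Resistance defined as >4-fold MIC rise.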

[28] = test system: Enterococcus faecium; experiment: Antibacterial activity against vancomycin-resistant Enterococcus faecium ATCC HM-968 after 14 serial passages measured after 18 hrs by broth microdillution method; format: functional; summary of the method: as §7
[29] = test system: Enterococcus faecalis; experiment: Synergistic antimicrobial activity against Enterococcus faecalis ATCC 49532 after 20 hrs in presence of ciprofloxacin by checkerboard assay; format: functional
Summary of the method: (§8)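 Checkerboard in TSB with a starting inoculum of 1×10^5 CFU/mL. Compound and antibiotic diluted from 2× or 4× MIC along perpendicular axes. Incubated 20 h at 37 °C. ΣFIC calculated: ≤0.5 synergy, >0.5 to <2 additive, 2–4 indifference, >4 antagonism.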

[30] = test system: Enterococcus faecalis; experiment: Synergistic antimicrobial activity against Enterococcus faecalis ATCC 49533 after 20 hrs in presence of ciprofloxacin by checkerboard assay; format: functional; summary of the method: as §8
[31] = Toxicity in Caenorhabditis elegans AU37 assessed as worm survival at 20 ug/ml after 24 hrs by microscopic analysis; conditions: AU37, caenorhabditis elegans
Summary of the method: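 Adult C. elegans AU37, 15–20 per well, exposed in triplicate to 10 or 20 μg/mL, with sterile water as negative control. Viability checked by microscopy. Result reported as percent viable worms after 24 h exposure.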

[32] = test system: Enterococcus faecalis; experiment: Antibacterial activity against vancomycin-resistant Enterococcus faecalis HM-201 infected in Caenorhabditis elegans AU37 assessed as reduction in bacterial burden at 20 ug/ml after 18 hrs by CFU-based […] analysis relative to control; format: functional; set-up: scale not given: the % may be the effect or the level left
Summary of the method: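 C. elegans AU37 adults infected on an E. faecalis HM-201 lawn for 2 h, washed in M9, 20–25 worms per well. Treated in triplicate with 20 μg/mL, with water as negative control. Worms washed, lysed with silicon carbide by vortexing, diluted serially and plated on TSA with 50 μg/mL gentamicin. CFU counted after 18 h at 37 °C and expressed as % reduction versus untreated worms.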

CCCCC#Cc1ccc(-c2nc(C)c(/C(C)=N/NC(=N)N)s2)cc1
MIC [1]: 8 µg/mL (≈ 22.6 µM)
MIC [2]: > 128 µg/mL
MIC [3]: > 128 µg/mL
MIC [4]: > 128 µg/mL
MIC [5]: > 128 µg/mL
MIC [6]: 8 µg/mL (≈ 22.6 µM)
MIC [7]: 0.5 µg/mL (≈ 1.41 µM)
MIC [8]: 1 µg/mL
MIC [9]: 1 µg/mL
MIC [10]: 1 µg/mL
MIC [11]: 1 µg/mL
MIC [12]: 1 µg/mL
MIC [13]: 1.3 to 5.6 µg/mL (≈ 3.68 to 15.8 µM)
MIC50 [14]: 4 µg/mL (≈ 11.3 µM)
MIC50 [15]: 8 µg/mL (≈ 22.6 µM)
MIC50 [16]: 4 µg/mL (≈ 11.3 µM)
MBC50 [17]: 4 µg/mL (≈ 11.3 µM)
MBC50 [18]: 4 µg/mL (≈ 11.3 µM)
MBC50 [19]: 8 µg/mL (≈ 22.6 µM)
MBC50 [20]: 4 µg/mL (≈ 11.3 µM)
Activity [21]: Active
Activity [22]: Active
Activity [23]: Non-Toxic
Activity [24]: Non-Toxic
Activity [25]: Toxic
Activity [26]: Active
Ratio [27]: 1
Activity [28]: Active
fractional inhibitory concentration index (FICI) [29]: 0.63 - 1
fractional inhibitory concentration index (FICI) [30]: 0.63 - 1
survival at 24 h, 20 ug/ml [31]: 90%
Activity [32]: 94%
